According to ChEMBL document CHEMBL1145037, “Structural properties of dibenzosuberanylpiperazine derivatives for efficient reversal of chloroquine resistance in Plasmodium chabaudi” (2003):

Columns and labels:
[1] = Antimalarial activity was determined in female mice (Mus musculus) after intraperitoneal administration of 50 mg; format: functional, Plasmodium chabaudi
Method in brief: (§1)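 4- to 5-week-old female ICR (CD-1) mice infected iv with 5×10^6 parasitized RBC of CQ-resistant 3CQ line of P. chabaudi AS, thawed from cryopreserved stock. Compound dissolved in DMSO, diluted with saline to 10% (w/v) DMSO, given ip 2 h post-infection and daily for 3 more days (four injections). Parasitemia (PRBC per 10 000 RBC, Giemsa thin films) read daily for 5 days; two mice per compound, three or five for some.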

Mus musculus [2] = assay: Chloroquine resistant reversal activity was determined in female mice after intraperitoneal administration of 50 mg and 4 mg of chloroquine; format: functional
Method in brief: (§2)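 Female ICR (CD-1) mice, 4-5 weeks old, infected iv with 5×10^6 PRBC of CQ-resistant 3CQ line of P. chabaudi AS (cryopreserved stock). 2 h later, test compound (in DMSO diluted with saline to 10% w/v DMSO) given ip, followed by ip CQ; repeated for 3 more days (four injections). Groups: DMSO, CQ alone, compound alone, combination. Parasitemia from Giemsa thin films, daily days 0-4.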

[3] = chloroquine-resistant reversal activity was determined in female mice (Mus musculus) after intraperitoneal administration of 50 mg; format: functional, Plasmodium chabaudi
Method in brief: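 Female ICR CD-1 mice, 4–5 weeks old, given 5×10^6 P. chabaudi AS 3CQ (CQ-resistant) line PRBC iv (thawed from cryopreserved blood). 2 h later, test compound (in DMSO diluted with saline to 10% DMSO) ip plus chloroquine 3 or 4 mg/kg ip, repeated daily for 4 total injections. Controls: DMSO, CQ alone, compound alone. Parasitemia per 10 000 RBC on Giemsa smears daily for 5 days.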

Mus musculus [4] = assay: Chloroquine resistant reversal activity was determined on day 2 in female mice after intraperitoneal administration of 15 mg and 4 mg of chloroquine; format: functional; method in brief: as §2
Mus musculus [5] = assay: Chloroquine resistant reversal activity was determined on day 4 in female mice after intraperitoneal administration of 5 mg and 4 mg of chloroquine; format: functional; method in brief: as §2
Mus musculus [6] = assay: Chloroquine resistant reversal activity was determined on day 2 in female mice after intraperitoneal administration of 10 mg and 4 mg of chloroquine; format: functional; method in brief: as §2
Mus musculus [7] = assay: Chloroquine resistant reversal activity was determined on day 3 in female mice after intraperitoneal administration of 40 mg and 4 mg of chloroquine; format: functional; method in brief: as §2
Mus musculus [8] = assay: Chloroquine resistant reversal activity was determined on day 4 in female mice after intraperitoneal administration of 40 mg and 4 mg of chloroquine; format: functional; method in brief: as §2
Mus musculus [9] = assay: Chloroquine resistant reversal activity was determined on day 2 in female mice after intraperitoneal administration of 30 mg and 4 mg of chloroquine; format: functional; method in brief: as §2
Mus musculus [10] = assay: Chloroquine resistant reversal activity was determined on day 1 in female mice after intraperitoneal administration of 5 mg and 4 mg of chloroquine; format: functional; method in brief: as §2
Mus musculus [11] = assay: Chloroquine resistant reversal activity was determined on day 4 in female mice after intraperitoneal administration of 50 mg and 4 mg of chloroquine; format: functional; method in brief: as §2
Mus musculus [12] = assay: Chloroquine resistant reversal activity was determined on day 0 in female mice after intraperitoneal administration of 15 mg and 4 mg of chloroquine; format: functional; method in brief: as §2
Mus musculus [13] = assay: Chloroquine resistant reversal activity was determined on day 3 in female mice after intraperitoneal administration of 15 mg and 4 mg of chloroquine; format: functional; method in brief: as §2
Mus musculus [14] = assay: Chloroquine resistant reversal activity was determined on day 1 in female mice after intraperitoneal administration of 30 mg and 4 mg of chloroquine; format: functional; method in brief: as §2
Mus musculus [15] = assay: Chloroquine resistant reversal activity was determined on day 1 in female mice after intraperitoneal administration of 40 mg and 4 mg of chloroquine; format: functional; method in brief: as §2
Mus musculus [16] = assay: Chloroquine resistant reversal activity was determined on day 4 in female mice after intraperitoneal administration of 10 mg and 4 mg of chloroquine; format: functional; method in brief: as §2
Mus musculus [17] = assay: Chloroquine resistant reversal activity was determined on day 2 in female mice after intraperitoneal administration of 50 mg and 4 mg of chloroquine; format: functional; method in brief: as §2
Mus musculus [18] = assay: Chloroquine resistant reversal activity was determined on day 0 in female mice after intraperitoneal administration of 5 mg and 4 mg of chloroquine; format: functional; method in brief: as §2
Mus musculus [19] = assay: Chloroquine resistant reversal activity was determined on day 3 in female mice after intraperitoneal administration of 50 mg and 4 mg of chloroquine; format: functional; method in brief: as §2
Mus musculus [20] = assay: Chloroquine resistant reversal activity was determined on day 4 in female mice after intraperitoneal administration of 30 mg and 4 mg of chloroquine; format: functional; method in brief: as §2
Mus musculus [21] = assay: Chloroquine resistant reversal activity was determined on day 2 in female mice after intraperitoneal administration of 40 mg and 4 mg of chloroquine; format: functional; method in brief: as §2
Mus musculus [22] = assay: Chloroquine resistant reversal activity was determined on day 1 in female mice after intraperitoneal administration of 10 mg and 4 mg of chloroquine; format: functional; method in brief: as §2
Mus musculus [23] = assay: Chloroquine resistant reversal activity was determined on day 0 in female mice after intraperitoneal administration of 10 mg and 4 mg of chloroquine; format: functional; method in brief: as §2
Mus musculus [24] = assay: Chloroquine resistant reversal activity was determined on day 3 in female mice after intraperitoneal administration of 30 mg and 4 mg of chloroquine; format: functional; method in brief: as §2
Mus musculus [25] = assay: Chloroquine resistant reversal activity was determined on day 1 in female mice after intraperitoneal administration of 15 mg and 4 mg of chloroquine; format: functional; method in brief: as §2
Mus musculus [26] = assay: Chloroquine resistant reversal activity was determined on day 1 in female mice after intraperitoneal administration of 50 mg and 4 mg of chloroquine; format: functional; method in brief: as §2
Mus musculus [27] = assay: Chloroquine resistant reversal activity was determined on day 4 in female mice after intraperitoneal administration of 15 mg and 4 mg of chloroquine; format: functional; method in brief: as §2
Mus musculus [28] = assay: Chloroquine resistant reversal activity was determined on day 3 in female mice after intraperitoneal administration of 5 mg and 4 mg of chloroquine; format: functional; method in brief: as §2
Mus musculus [29] = assay: Chloroquine resistant reversal activity was determined on day 0 in female mice after intraperitoneal administration of 50 mg and 4 mg of chloroquine; format: functional; method in brief: as §2
Mus musculus [30] = assay: Chloroquine resistant reversal activity was determined on day 3 in female mice after intraperitoneal administration of 10 mg and 4 mg of chloroquine; format: functional; method in brief: as §2
Mus musculus [31] = assay: Chloroquine resistant reversal activity was determined on day 2 in female mice after intraperitoneal administration of 5 mg and 4 mg of chloroquine; format: functional; method in brief: as §2
Mus musculus [32] = assay: Chloroquine resistant reversal activity was determined on day 0 in female mice after intraperitoneal administration of 40 mg and 4 mg of chloroquine; format: functional; method in brief: as §2
Mus musculus [33] = assay: Chloroquine resistant reversal activity was determined on day 0 in female mice after intraperitoneal administration of 30 mg and 4 mg of chloroquine; format: functional; method in brief: as §2
Mus musculus [34] = assay: Antimalarial activity was determined in female mice after intraperitoneal administration of 15 mg of the compound; format: functional; method in brief: as §1
Mus musculus [35] = assay: Chloroquine resistant reversal activity was determined in female mice after intraperitoneal administration of 15 mg and 4 mg of chloroquine; format: functional; method in brief: as §2
Mus musculus [36] = assay: Chloroquine resistant reversal activity was determined in female mice after intraperitoneal administration of 50 mg and 3 mg of chloroquine; format: functional; method in brief: as §2

Cl.c1ccc2c(c1)CCc1ccccc1C2N1CCNCC1
Antimalarial activity [1]: 68%
Reversal activity (Mus musculus [2]): 2%

OC(COc1ccccc1)CN1CCN(C2c3ccccc3CCc3ccccc32)CC1 (stereo unspecified)
Reversal activity [3]: 113%
Antimalarial activity [1]: 136%

CCCCCCCCC(O)CN1CCN(C2c3ccccc3CCc3ccccc32)CC1 (stereo unspecified)
Reversal activity [3]: 84%
Antimalarial activity [1]: 152%

C=CCCC(O)CN1CCN(C2c3ccccc3CCc3ccccc32)CC1 (stereo unspecified)
Reversal activity [3]: 0%
Antimalarial activity [1]: 101%

C=CC(O)CN1CCN(C2c3ccccc3CCc3ccccc32)CC1 (stereo unspecified)
Reversal activity (Mus musculus [4]): 16%
Reversal activity (Mus musculus [5]): 11%
Reversal activity (Mus musculus [6]): 21%
Reversal activity (Mus musculus [7]): 0%
Antimalarial activity [1]: 82%
Reversal activity (Mus musculus [8]): 0%
Reversal activity (Mus musculus [9]): 38%
Reversal activity (Mus musculus [10]): 76%
Reversal activity (Mus musculus [11]): 0%
Reversal activity (Mus musculus [2]): 0%
Reversal activity (Mus musculus [12]): 0%
Reversal activity (Mus musculus [13]): 9.5%
Reversal activity (Mus musculus [14]): 55%
Reversal activity (Mus musculus [15]): 33%
Reversal activity (Mus musculus [16]): 6%
Reversal activity (Mus musculus [17]): 6.2%
Reversal activity (Mus musculus [18]): 0%
Reversal activity (Mus musculus [19]): 0%
Reversal activity (Mus musculus [20]): 0%
Reversal activity (Mus musculus [21]): 10%
Reversal activity (Mus musculus [22]): 62%
Reversal activity (Mus musculus [23]): 0%
Reversal activity (Mus musculus [24]): 2.9%
Reversal activity (Mus musculus [25]): 49%
Reversal activity (Mus musculus [26]): 42%
Reversal activity (Mus musculus [27]): 5.4%
Reversal activity (Mus musculus [28]): 12%
Reversal activity (Mus musculus [29]): 0%
Reversal activity (Mus musculus [30]): 7.9%
Reversal activity (Mus musculus [31]): 32%
Reversal activity (Mus musculus [32]): 0%
Reversal activity (Mus musculus [33]): 0%

CCCCCCCCCCCCCCC(O)CN1CCN(C2c3ccccc3CCc3ccccc32)CC1 (stereo unspecified)
Reversal activity [3]: 110%
Antimalarial activity [1]: 122%

CC(=O)OCC#CCN1CCN(C2c3ccccc3CCc3ccccc32)CC1
Antimalarial activity [1]: 116%
Reversal activity (Mus musculus [2]): 0%

C=CCCCCCCC(O)CN1CCN(C2c3ccccc3CCc3ccccc32)CC1 (stereo unspecified)
Reversal activity [3]: 6.8%
Antimalarial activity [1]: 68%

C=CCCCCC(O)CN1CCN(C2c3ccccc3CCc3ccccc32)CC1 (stereo unspecified)
Reversal activity [3]: 8.9%
Antimalarial activity [1]: 108%

CCCCCCCCCCCCC(O)CN1CCN(C2c3ccccc3CCc3ccccc32)CC1 (stereo unspecified)
Reversal activity [3]: 64%
Antimalarial activity [1]: 138%

CCCCCCC(O)CN1CCN(C2c3ccccc3CCc3ccccc32)CC1 (stereo unspecified)
Reversal activity [3]: 102%
Antimalarial activity [1]: 92%

C=CC(CO)N1CCN(C2c3ccccc3CCc3ccccc32)CC1 (stereo unspecified)
Reversal activity (Mus musculus [4]): 13%
Antimalarial activity (Mus musculus [34]): 103%
Reversal activity (Mus musculus [35]): 2.6%
Reversal activity (Mus musculus [5]): 17%
Reversal activity (Mus musculus [6]): 37%
Reversal activity (Mus musculus [10]): 69%
Reversal activity (Mus musculus [12]): 0%
Reversal activity (Mus musculus [13]): 4%
Reversal activity (Mus musculus [16]): 8.6%
Reversal activity (Mus musculus [18]): 0%
Reversal activity (Mus musculus [22]): 59%
Reversal activity (Mus musculus [23]): 0%
Reversal activity (Mus musculus [25]): 37%
Reversal activity (Mus musculus [27]): 2.6%
Reversal activity (Mus musculus [28]): 33%
Reversal activity (Mus musculus [30]): 23%
Reversal activity (Mus musculus [31]): 35%

CCCCCCCCCCCCCCCCC(O)CN1CCN(C2c3ccccc3CCc3ccccc32)CC1 (stereo unspecified)
Reversal activity [3]: 68%
Antimalarial activity [1]: 67%

COc1ccc(OCC(O)CN2CCN(C3c4ccccc4CCc4ccccc43)CC2)cc1 (stereo unspecified)
Reversal activity (Mus musculus [36]): 90%
Antimalarial activity [1]: 147%

OCC#CCN1CCN(C2c3ccccc3CCc3ccccc32)CC1
Antimalarial activity [1]: 121%
Reversal activity (Mus musculus [2]): 0%

CCC(O)CN1CCN(C2c3ccccc3CCc3ccccc32)CC1 (stereo unspecified)
Antimalarial activity [1]: 99%
Reversal activity (Mus musculus [2]): 0%

Cl.c1ccc2c(c1)CCc1ccccc1C2N1CCN(C2c3ccccc3CCc3ccccc32)CC1
Reversal activity [3]: 81%
Antimalarial activity [1]: 108%

C=CC(C)N1CCN(C2c3ccccc3CCc3ccccc32)CC1 (stereo unspecified)
Antimalarial activity [1]: 22%
Reversal activity (Mus musculus [2]): 0%
